H69AR inhibit: growth inhibitors of human H69AR lung tumor cells; viability, % at 10 µM; AID 598; H69AR lung tumor viability, ATP luminescence, 72 h; active compounds read low; 85,000 tested, 6% active;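 active means viability at or below 40%; inactive means viability above 40%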;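 further: multidrug resistant small cell line overexpressing MRP-1 efflux transporter; 100% = mean luminescence of untreated control wells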
F-actin modifier: modifiers of cytoskeleton assembly; HUVEC TNFa F-actin phalloidin imaging, high content; inhibition, % at 2 µM; 91,000 tested, 0.18% active;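 active means inhibition above the batch mean plus 3 SD and confirmed as a hit by visual image inspection, cut at about 30% in these data, passing the limit was not always enough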
Pyk2 oligo antag: blocks oligomerization of human Pyk2 in cells; 99,000 tested, 0.83% active; Q14289; z-score (the deposit names both 25 µM and 10 µM); Q293 cells, Pyk2 FERM NanoBiT luminescence; active compounds read low;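 active means Z-score of -3 or lower, scaled per plate to the spread of control and sample wells; inactive means z-score above -3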;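 further: negative z-score means lost luminescence so less FERM oligomerization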
Fibroblast inh: blocks proliferation of human lung fibroblasts; LL 47 human lung fibroblast viability, ATP luminescence; active compounds read low; 85,000 tested, 1.1% active; viability, % at 10 µM;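 active means viability at or below 50% in the single dose screen; inactive means viability above 50%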;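 further: compound exposure lasted 72 h before the ATP readout; 100% = median luminescence of untreated cell-only wells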
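Material: human LL 47 lung fibroblast cells; quantity: 1,150 cells/well; medium: IMEM plus 15% FBS; doses: 0.1% DMSO in all compound wells; timing: overnight attachment after seeding, then 72 h compound exposure at 37 °C; detection: CellTiter-Glo luminescence; measure: % viability of median cell-only signal; controls: cell-only wells, no compound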
Jurkat tox 60K: cytotoxicity toward Jurkat cells; Jurkat E6.1 viability, ATP luminescence, 48 h; inhibition, % at 4 µM; 56,000 tested, 1.2% active;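 active means inhibition above the mean inhibition of all tested compounds plus 3 SD, cut at about 28% in these data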
HUVEC prolif 384: human endothelial cell proliferation inhibition; HUVEC proliferation, CellTiter-Glo luminescence, 72 h; active compounds read low; viability, % at 10 µM (by protocol); 86,000 tested, 1.1% active;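 active means viability at or below 30%; inactive means viability above 30%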;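 further: 100% = median luminescence of DMSO-only cell control wells on each plate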
Starred values were filed as active, the others as inactive; · = no result shown. A selection: hits, their analogues and other compounds. The true share with any hit is near 6%.

SMILES	H69AR inhibit	F-actin modifier	Pyk2 oligo antag	Fibroblast inh	Jurkat tox 60K	HUVEC prolif 384
c1ccc(-c2nc(Sc3ncnc4c3cnn4-c3ccccc3)n[nH]2)cc1	27.1*	11.9	·	104.1	-4.9	92.5
CCNC(=S)NNC(=O)c1cc(-c2ccc(OCC)cc2)nc2ccccc12	·	-11.5	-1.11	·	·	·
O=c1c2[nH]c3ccccc3c2ncn1C1CCCCC1	54.6	22.1	-0.57	103.0	5.1	89.6
CS(=O)(=O)c1ncc(Cl)c(C(=O)Nc2ccc(N3CCOCC3)cc2)n1	0.2*	·	0.08	·	62.4*	36.7
Cc1ccc(-c2nc3ccccc3n3nnnc23)cc1	41.2	23.5	1.93	82.4	5.9	84.4
CC1CC(Nc2ccccc2)c2ccccc2N1C(=O)c1cccnc1 (centres undefined)	49.6	4.4	-0.01	96.0	·	90.6
COc1ccc(-n2nnnc2SCC(=O)c2ccc(O)c(O)c2)cc1	26.4*	-8.0	-0.52	88.9	23.6	60.7
Cn1c(=O)n(Cc2ccccc2F)c2ccccc21	53.9	2.7	1	96.7	6.4	82.1
CC1Cc2ccccc2N1Cc1cc(=O)n2ccsc2n1 (centres undefined)	81.9	27.5	-0.44	98.6	-0.9	109.5
COc1ccccc1OCCn1cc(C(=O)c2ccco2)c2ccccc21	60.8	72.1*	-1.33	96.8	10.8	88.2
COc1ccc(C(=O)Nc2ccc(Cl)c(Cl)c2)c(OC)n1	47.1	4.3	-0.5	81.4	-2.3	81.1
Cc1ccc(C)c(C(=O)Cn2ncc(Cl)c(Cl)c2=O)c1	0.4*	9.5	-0.74	2.1*	·	2.2*
CCN1CCN(c2ncc3c(n2)CC(c2ccc(OC)c(OC)c2)CC3=O)CC1 (centres undefined)	19.0*	-0.9	1.39	73.9	25.1	81.5
NS(=O)(=O)c1ccc(CCNC(=O)CSc2ccccc2)cc1	·	22.9	0.42	·	·	·
CCOC(=O)C1=C(C)n2c(s/c(=C/c3cccc([N+](=O)[O-])c3)c2=O)=NC1c1ccc(O)c(OC)c1 (centres undefined)	3.2*	0.1	0.31	16.9*	·	7.4*
CCOC(=O)c1cc2sccc2n1CC(=O)N1c2ccccc2CC1C (centres undefined)	4.7*	16.6	-1.57	68.8	·	11.6*
c1ccc(-n2cnc3cc(NCc4cccs4)ccc32)cc1	23.3*	-6.0	0.72	60.8	·	72.6
CCN(CC)CCNC1=NCCn2c1cc1cc(OC)ccc12	51.9	-22.9	-0.05	80.7	·	83.3
O=S(=O)(Nc1ccc(Cc2ccncc2)cc1)c1ccc(Cl)c(Cl)c1	·	11.0	-3.03*	·	·	·
CC(=O)C1=C(C)Nc2ncnn2C1c1ccccc1OCc1ccccc1 (centres undefined)	73.4	19.7	-3.08*	99.0	3.0	93.6
CCCc1cc(=O)[nH]c(Nc2ccc(N3CCCCC3)cc2)n1	87.5	2.5	-0.41	97.2	7.8	112.5
Cc1nc2c(ccc3nc(NC(=O)c4ccc5c(c4)OCCO5)sc32)s1	8.2*	-87.0	-2.07	92.3	-9.0	7.8*
COc1ccc(Cc2nc(C(=O)Nc3ccc(F)cc3)cs2)cc1	61.1	1.6	2.03	91.2	·	45.8
CCN(C(=O)COC(=O)c1cnc(C)cn1)C1CCCCC1	98.5	1.6	0.87	102.1	1.4	86.4
COc1ccc(OC)c(NC(=O)NC2(C(F)(F)F)Oc3ccccc3O2)c1	13.0*	-23.0	-1.27	94.9	·	68.6
SMILES	H69AR inhibit	F-actin modifier	Pyk2 oligo antag	Fibroblast inh	Jurkat tox 60K	HUVEC prolif 384
CCCn1c(N2CCC(Cc3ccccc3)CC2)nc2c1c(=O)[nH]c(=O)n2C	41.3	16.7	-1.47	89.9	9.2	77.2
CCc1ccc(N2CCCn3c2nc2c3c(=O)n(CCN3CCOCC3)c(=O)n2C)cc1	·	·	·	96.8	-5.0	92.7
CC1Cc2ccccc2N1Cc1nc2cc(C(F)(F)F)ccc2c(=O)[nH]1 (centres undefined)	36.8*	-4.5	0.37	79.0	·	76.3
Cn1c(=O)n(Cc2ccccc2)c(=O)c2c1nc1n2CCCN1Cc1ccccc1	32.1*	-10.2	-1.15	90.8	-2.1	91.5
C=CCN1C(=O)/C(=C2/Sc3ccccc3N2CCCS(=O)(=O)O)SC1=S	99.0	64.8*	-0.74	92.9	2.3	82.5
O=C(CCN1C(=O)c2ccccc2C1=O)Nc1sc2c(c1C(=O)NCc1ccco1)CCCC2	57.9	-3.8	-0.33	104.0	·	81.4
CCCCNC(=O)C(=O)NC(C)CCc1ccccc1 (centres undefined)	·	23.1	-0.28	·	·	·
Cc1ccc(NC(=O)c2c(O)c3ccccc3n(C)c2=O)nc1	13.2*	·	0.52	30.6*	·	126.3
COc1ccc(C(CC(=O)NCCCN2CCOCC2)NS(=O)(=O)c2ccc(C)cc2)cc1 (centres undefined)	106.5	-28.7	1.37	102.8	-4.4	97.5
O=C(O)/C=C/C(=O)Nc1ccccc1SC(F)(F)F	·	·	-0.12	·	·	·
CCOC(=O)c1ccc(CNC(=O)CCC(=O)O)cc1	90.1	34.0*	0.46	102.8	·	110.5
COc1ccccc1Nc1nc(N)nc(-c2cc3ccccc3o2)n1	10.4*	-10.9	-2.32	104.3	1.5	93.9
O=C1CC(NC23CC4CC(CC(C4)C2)C3)C(=O)N1c1ccc2c(c1)OCO2 (centres undefined)	94.5	-12.6	-0.61	101.8	6.3	96.9
COC(=O)c1ccccc1OC(=O)c1ccc(Br)o1	92.9	-23.0	1.05	98.1	7.8	94.8
Cc1ccc(SCC(=O)N2c3ccccc3Sc3ccccc32)cc1	·	13.3	0.75	·	·	·
O=S1(=O)C=CC(Sc2nc3ccccc3[nH]2)C1 (centres undefined)	19.9*	-8.8	0.73	101.8	4.2	102.0
Cc1ccc(-n2nc3c([n+]2[O-])CCc2c-3no[n+]2[O-])cc1	37.7*	·	1	93.6	4.0	97.5
Fc1ccc(/C=C2\CCCC3=C2Nc2ncnn2C3c2ccc(F)cc2)cc1 (centres undefined)	22.3*	-3.3	-1.01	56.5	·	36.8
O=C(N/N=C/c1ccc(O)c(O)c1)c1ccc(CSc2cccc3cccnc23)cc1	39.9*	-15.6	-1.18	73.7	·	73.1
CCc1ccc(NC(=O)CCn2ccnc2C)cc1	96.5	·	-0.41	92.3	·	86.8
COc1ccc(Cn2c(-c3ccco3)nc3oc4ccccc4c(=O)c3c2=O)cc1	28.6*	11.7	-0.38	72.5	0.2	75.0
COc1ccc(OC)c(S(=O)(=O)Nc2cc(OC)c(Cl)cc2OC)c1	88.1	2.4	1.04	102.0	-2.8	95.8
